We go through five compounds from ChEMBL document CHEMBL1124865, “Synthesis and biological evaluation of a series of parenteral 3'-quaternary ammonium cephalosporins” (J Med Chem, 1990).

In brackets after ≈: the same amount, converted by molar mass. Where only a bound is given, the exact number is not on record here.

Usually ED50 stands for the dose that gives a 50% effect, or the effect in half of the subjects.

Holding throughout (format): functional
Test [1] deals with Klebsiella pneumoniae. Put plainly: In vitro relative hydrolysis rate against Klebsiella IV. In outline: (§1)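 Spectrophotometric hydrolysis at 265 nm, substrate exposed to partially purified cell-free β-lactamase preparations; rate expressed as percentage of the cephaloridine rate.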
The test system of test [2] is Klebsiella pneumoniae. In words: Antibacterial activity against Klebsiella pneumoniae X26. Particulars: Klebsiella pneumoniae; read-out: MIC.
Test [3] concerns Klebsiella pneumoniae. In words: microbe, parasite or virus in culture. The settings on record: Klebsiella pneumoniae; read-out: MIC.
Test [4] concerns Serratia marcescens. In words: Antibacterial activity against Serratia marcescens SE3. The settings on record: Serratia marcescens; read-out: MIC.
The subject of test [5] is Escherichia coli. Put plainly: In vivo efficacy against Escherichia coli infected mice treated at 1 hr and 5 hr post infection. Particulars: Escherichia coli; read-out: ED50.
The subject of test [6] is Pseudomonas aeruginosa. In words: In vitro relative hydrolysis rate against Pseudomonas Id. In outline: as §1
The subject of test [7] is Enterobacter cloacae. Put plainly: Antibacterial activity against Enterobacter cloacae EB5. The settings on record: Enterobacter cloacae; read-out: MIC.
For test [8], the system named is Streptococcus pneumoniae. Put plainly: Antibacterial activity against Streptococcus pneumoniae. The settings on record: Streptococcus pneumoniae; read-out: MIC.
Test [9] concerns Pseudomonas aeruginosa. Put plainly: Antibacterial activity against Pseudomonas aeruginosa X528. Particulars: Pseudomonas aeruginosa; read-out: MIC.
Test [10] deals with Escherichia coli. Put plainly: Antibacterial activity against Escherichia coli TEM. The settings on record: Escherichia coli; read-out: MIC.
Test [11] relates to Escherichia coli. Put plainly: Antibacterial activity against Escherichia coli EC14. The settings on record: Escherichia coli; read-out: MIC.
Test [12] relates to Enterobacter cloacae. In words: In vitro relative hydrolysis rate against Enterobacter Ia. In outline: as §1
Test [13] deals with Pseudomonas aeruginosa. Put plainly: In vivo efficacy against Pseudomonas aeruginosa infections in mice. The settings on record: Pseudomonas aeruginosa; read-out: MIC.
Test [14] has as its system Escherichia coli. In words: In vitro relative hydrolysis rate against Escherichia coli IIIa. In outline:
as §1

The test system of test [15] is Staphylococcus aureus. In words: In vitro relative hydrolysis rate against Staphylococcus aureus. In outline: as §1
Test [16] deals with Streptococcus pyogenes. In words: Antibacterial activity against Streptococcus pyogenes. Particulars: Streptococcus pyogenes; read-out: MIC.
Test [17] relates to Staphylococcus aureus. Put plainly: In vivo efficacy against Staphylococcus aureus infected mice treated at 1 hr and 5 hr post infection. The settings on record: Staphylococcus aureus; read-out: ED50.
Test [18] concerns Pseudomonas aeruginosa. Put plainly: In vivo efficacy against Pseudomonas aeruginosa infected mice treated at 1 hr and 5 hr post infection. Particulars: Pseudomonas aeruginosa; read-out: ED50.
Test [19] deals with Enterobacter cloacae. In words: Antibacterial activity against Enterobacter cloacae 265A. The settings on record: Enterobacter cloacae; read-out: MIC.
Test [20] has as its system Staphylococcus aureus. In words: Antibacterial activity against penicillin G resistance Staphylococcus aureus. The settings on record: Staphylococcus aureus; read-out: MIC.
The test system of test [21] is Pseudomonas aeruginosa. Put plainly: Antibacterial activity against Pseudomonas aeruginosa PS18. The settings on record: Pseudomonas aeruginosa; read-out: MIC.
Test [22] has as its system Staphylococcus aureus. Put plainly: Antibacterial activity against penicillin G susceptible Staphylococcus aureus. Particulars: Staphylococcus aureus; read-out: MIC.
Test [23] has as its system Enterococcus faecium. In words: Antibacterial activity against Enterococcus faecium. The settings on record: Enterococcus faecium; read-out: MIC.
For test [24], the system named is Staphylococcus aureus. Put plainly: In vivo efficacy against Staphylococcus aureus infections in mice. The settings on record: Staphylococcus aureus; read-out: MIC.
In test [25] the test system is Escherichia coli. Put plainly: In vivo efficacy against Escherichia coli infections in mice. The settings on record: Escherichia coli; read-out: MIC.
The species entered for test [26] is Cavia porcellus. Put plainly: In vitro relative anticholinergic potential in isolated guinea pig trachea. In outline:
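Guinea pig trachea in Krebs' solution at 37.5 °C, 95% O2/5% CO2, pH 7.4, 2 g resting tension. Cumulative carbachol log dose-response curve (3-fold steps) run before and 30 min after adding antagonist at 1 mM. […] Tukey test on log2 dose ratios.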

Take `CO/N=C(\C(=O)N[C@@H]1C(=O)N2C(C(=O)[O-])=C(C[n+]3cccc4sccc43)CS[C@H]12)c1csc(N)n1`: the Hydrolysis rate in test [1] was 0.7; in test [6], 0.2; in test [12], 0.2; in test [14] it was 0.2; in test [15], 6.2. Besides, the MIC turned out to be 0.03 µg/mL (≈ 0.0565 µM) in test [2]; 1 µg/mL (≈ 1.88 µM) in test [3]; 0.125 µg/mL (≈ 0.236 µM) in [4]; 0.25 µg/mL (≈ 0.471 µM) in test [7]; 0.03 µg/mL (≈ 0.0565 µM) in [8]; 2 µg/mL (≈ 3.77 µM) in [9]. In addition, the MIC worked out at 0.06 µg/mL (≈ 0.113 µM) in test [10]; 0.06 µg/mL (≈ 0.113 µM) in test [11]; 2 µg/mL (≈ 3.77 µM) in [13]; 0.015 µg/mL (≈ 0.0283 µM) in [16]; 4 µg/mL (≈ 7.54 µM) in [19]; 4 µg/mL (≈ 7.54 µM) in test [20]. In addition, the MIC in test [21] is 4 µg/mL (≈ 7.54 µM); in test [22], 0.5 µg/mL (≈ 0.942 µM); in test [23], 128 µg/mL (≈ 241 µM); in test [24], 1 µg/mL (≈ 1.88 µM); in [25], 0.03 µg/mL (≈ 0.0565 µM). Moreover, the 50% effective dose (ED50) in test [5] worked out at 0.04 mg/kg; in test [17] it was 0.6 mg/kg; in [18], 9.3 mg/kg.

Turning to `CO/N=C(\C(=O)N[C@@H]1C(=O)N2C(C(=O)[O-])=C(C[n+]3cccc4ccsc43)CS[C@H]12)c1csc(N)n1`, the Hydrolysis rate amounted to 1.5 in test [1]; 0 in [6]; 0.1 in test [12]; 0.5 in test [14]; 9.6 in [15]. The MIC in test [2] turned out to be 0.03 µg/mL (≈ 0.0565 µM); in test [3], 4 µg/mL (≈ 7.54 µM); in [4], 0.06 µg/mL (≈ 0.113 µM); in test [7], 0.125 µg/mL (≈ 0.236 µM); in test [8] it was 0.03 µg/mL (≈ 0.0565 µM); in [9] it was 4 µg/mL (≈ 7.54 µM). Moreover, the MIC is 0.06 µg/mL (≈ 0.113 µM) in test [10]; 0.03 µg/mL (≈ 0.0565 µM) in [11]; 4 µg/mL (≈ 7.54 µM) in test [13]; 0.03 µg/mL (≈ 0.0565 µM) in [16]; 4 µg/mL (≈ 7.54 µM) in test [19]; 2 µg/mL (≈ 3.77 µM) in [20]. The MIC is 8 µg/mL (≈ 15.1 µM) in test [21]; 1 µg/mL (≈ 1.88 µM) in test [22]; 128 µg/mL (≈ 241 µM) in [23]; 1 µg/mL (≈ 1.88 µM) in [24]; 0.015 µg/mL (≈ 0.0283 µM) in [25]. In addition, the ED50 in [5] stood at 0.05 mg/kg; in [17], 0.8 mg/kg; in test [18], 13.5 mg/kg.

As to `CO/N=C(\C(=O)N[C@@H]1C(=O)N2C(C(=O)[O-])=C(C[n+]3ccc4c(c3)nc(C)n4C)CS[C@H]12)c1csc(N)n1`, the MIC in [2] was 0.008 µg/mL (≈ 0.0147 µM); in [3], 2 µg/mL (≈ 3.69 µM); in test [8] it was 0.008 µg/mL (≈ 0.0147 µM); in [9], 4 µg/mL (≈ 7.37 µM); in test [10] it was 0.008 µg/mL (≈ 0.0147 µM); in test [11], 0.008 µg/mL (≈ 0.0147 µM). Also, the MIC was found to be 0.008 µg/mL (≈ 0.0147 µM) in test [16]; 4 µg/mL (≈ 7.37 µM) in [19]; 8 µg/mL (≈ 14.7 µM) in test [21]; 2 µg/mL (≈ 3.69 µM) in test [22]; 128 µg/mL (≈ 236 µM) in [23]. Also, the RAP in test [26] turned out to be 1.

Take `CO/N=C(\C(=O)N[C@@H]1C(=O)N2C(C(=O)[O-])=C(C[n+]3cc(C)cc(C)c3)CS[C@H]12)c1csc(N)n1`: the Hydrolysis rate is given as 1.5 in test [1]; 0.1 in test [6]; 0.1 in [12]; 0.5 in [14]; 6.1 in test [15]. In addition, the MIC in [2] was 0.03 µg/mL (≈ 0.0597 µM); in test [3] it was 8 µg/mL (≈ 15.9 µM); in [4], 0.125 µg/mL (≈ 0.249 µM); in test [7], 0.125 µg/mL (≈ 0.249 µM); in [8] it was 0.03 µg/mL (≈ 0.0597 µM); in [9], 4 µg/mL (≈ 7.96 µM). In addition, the MIC was 0.06 µg/mL (≈ 0.119 µM) in [10]; 0.06 µg/mL (≈ 0.119 µM) in test [11]; under 0.008 µg/mL in test [16]; 8 µg/mL (≈ 15.9 µM) in test [19]; 2 µg/mL (≈ 3.98 µM) in test [20]; 8 µg/mL (≈ 15.9 µM) in test [21]. For the same compound, the MIC was 1 µg/mL (≈ 1.99 µM) in [22] and over 128 µg/mL in [23].

For the compound `CO/N=C(\C(=O)N[C@@H]1C(=O)N2C(C(=O)[O-])=C(C[n+]3ccc4nc(C)n(C)c4c3)CS[C@H]12)c1csc(N)n1`, the MIC in [2] was determined as 0.015 µg/mL (≈ 0.0276 µM); in [3], 2 µg/mL (≈ 3.69 µM); in test [8], 0.015 µg/mL (≈ 0.0276 µM); in [9], 2 µg/mL (≈ 3.69 µM); in test [10], 0.015 µg/mL (≈ 0.0276 µM); in [11] it was 0.015 µg/mL (≈ 0.0276 µM). In addition, the MIC in test [16] stood at 0.015 µg/mL (≈ 0.0276 µM); in [19] it was 4 µg/mL (≈ 7.37 µM); in test [21] it was 8 µg/mL (≈ 14.7 µM); in test [22], 2 µg/mL (≈ 3.69 µM); in test [23], 128 µg/mL (≈ 236 µM). Further, the RAP in test [26] amounted to 2.
